Source: ChEMBL document CHEMBL4190374, “Structure-Function Evaluation of Imidazopyridine Derivatives Selective for δ-Subunit-Containing γ-Aminobutyric Acid Type A (GABAA) Receptors” (J Med Chem, 2018)
Each block holds one molecule with its values, some of them ahead of it. Active and inactive are the calls of the source. The rule behind the calls is not given here.

Experiments:
[1] = biological target: T1, Gamma-aminobutyric acid receptor subunit alpha-6/beta-3/delta (Rattus norvegicus) (UniProt P18506+P30191+P63079); assay: Displacement of [3H]EBOB from rat GABA-A receptor alpha6beta3delta expressed in HEK293 cell membranes at 10 uM after 90 mins by liquid scintillation counting analysis relative to control
Method in brief: (§1)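 Crude membranes from HEK 293 cells transiently Ca-phosphate-transfected with rat subunit cDNAs, harvested at 48 h. Membranes (150-200 µg protein) incubated with 3 nM [3H]EBOB in 50 mM Tris/citrate pH 7.3 plus 0.2 M NaCl. Compound up to 10 µM, final DMSO 0.1%, no GABA, 90 min at 21 °C. Bound radioligand collected by GF/C filtration and counted by scintillation.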

[2] = biological target: T2, Gamma-aminobutyric acid receptor subunit alpha-6/beta-3 (Rattus norvegicus) (UniProt P30191+P63079); assay: Displacement of [3H]EBOB from rat GABA-A receptor alpha6beta3 expressed in HEK293 cell membranes at 10 uM after 90 mins by liquid scintillation counting analysis relative to control; method in brief: as §1
[3] = biological target: T3, Gamma-aminobutyric acid receptor subunit alpha-6/beta-3/gamma-2 (Rattus norvegicus) (UniProt P18508+P30191+P63079); assay: Displacement of [3H]EBOB from rat GABA-A receptor alpha6beta3gamma2 expressed in HEK293 cell membranes at 10 uM after 90 mins by liquid scintillation counting analysis relative to control; method in brief: as §1
[4] = biological target: Gamma-aminobutyric acid receptor subunit alpha-6/beta-3 (Rattus norvegicus, UniProt P30191+P63079); assay: Displacement of [3H]EBOB from rat GABA-A receptor alpha6beta3 expressed in HEK293 cell membranes after 90 mins by liquid scintillation counting analysis; method in brief: as §1
[5] = biological target: Gamma-aminobutyric acid receptor subunit alpha-6/beta-3/gamma-2 (Rattus norvegicus, UniProt P18508+P30191+P63079); assay: Displacement of [3H]EBOB from rat GABA-A receptor alpha6beta3gamma2 expressed in HEK293 cell membranes after 90 mins by liquid scintillation counting analysis; method in brief: as §1
[6] = biological target: Gamma-aminobutyric acid receptor subunit alpha-6/beta-3/delta (Rattus norvegicus, UniProt P18506+P30191+P63079); assay: Displacement of [3H]EBOB from rat GABA-A receptor alpha6beta3delta expressed in HEK293 cell membranes after 90 mins by liquid scintillation counting analysis; method in brief: as §1
[7] = biological target: T2, Gamma-aminobutyric acid receptor subunit alpha-6/beta-3 (Rattus norvegicus); assay: Displacement of [3H]EBOB from rat GABA-A receptor alpha6beta3 expressed in HEK293 cell membranes up to 10 uM after 90 mins by liquid scintillation counting analysis relative to control; method in brief: as §1
[8] = biological target: T3, Gamma-aminobutyric acid receptor subunit alpha-6/beta-3/gamma-2 (Rattus norvegicus); assay: Displacement of [3H]EBOB from rat GABA-A receptor alpha6beta3gamma2 expressed in HEK293 cell membranes up to 10 uM after 90 mins by liquid scintillation counting analysis relative to control; method in brief: as §1
[9] = biological target: T1, Gamma-aminobutyric acid receptor subunit alpha-6/beta-3/delta (Rattus norvegicus); assay: Displacement of [3H]EBOB from rat GABA-A receptor alpha6beta3delta expressed in HEK293 cell membranes up to 10 uM after 90 mins by liquid scintillation counting analysis relative to control; method in brief: as §1
[10] = biological target: Gamma-aminobutyric acid receptor subunit alpha-1/beta-3/delta (Rattus norvegicus, UniProt P18506+P62813+P63079); assay: Modulation of rat […] GABA-A receptor alpha1beta3delta expressed in HEK293 cells in presence of GABA by patch-clamp assay; assay type: cell-based
Method in brief: (§2)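 Rat GABA-A subunits were transiently co-transfected with eGFP into HEK293 cells on coverslips. Fluorescent cells were recorded by whole-cell patch clamp 48 h later; bath pH 7.4, KCl/KOH pipette pH 7.2. Compound was applied at increasing concentrations up to 10 µM with the receptor-specific GABA EC20. Peak currents were fitted logistically for EC50, Hill and % modulation, as mean ± S.E.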

[11] = biological target: Gamma-aminobutyric acid receptor subunit alpha-4/beta-3/delta (Rattus norvegicus, UniProt P18506+P28471+P63079); assay: Modulation of rat […] GABA-A receptor alpha4beta3delta expressed in HEK293 cells in presence of GABA by patch-clamp assay; assay type: cell-based; method in brief: as §2
[12] = biological target: Gamma-aminobutyric acid receptor subunit alpha-1/beta-3/delta (Rattus norvegicus) (UniProt P18506+P62813+P63079); assay: Modulation of rat […] GABA-A receptor alpha1beta3delta expressed in HEK293 cells up to 10 uM in presence of GABA by patch-clamp assay relative to control; assay type: cell-based; method in brief: as §2
[13] = biological target: Gamma-aminobutyric acid receptor subunit alpha-4/beta-3/delta (Rattus norvegicus) (UniProt P18506+P28471+P63079); assay: Modulation of rat […] GABA-A receptor alpha4beta3delta expressed in HEK293 cells up to 10 uM in presence of GABA by patch-clamp assay relative to control; assay type: cell-based; method in brief: as §2
[14] = biological target: T2, Gamma-aminobutyric acid receptor subunit alpha-6/beta-3 (Rattus norvegicus); assay: Modulation of rat […] GABA-A receptor alpha6beta3 expressed in HEK293 cells up to 10 uM in presence of GABA by patch-clamp assay relative to control; assay type: cell-based; method in brief: as §2
[15] = biological target: Gamma-aminobutyric acid receptor subunit alpha-4/beta-3/gamma-2 (Rattus norvegicus) (UniProt P18508+P28471+P63079); assay: Modulation of rat eGFP-fused GABA-A receptor alpha4beta3gamma2 expressed in HEK293 cells at <=1 uM in presence of GABA by patch-clamp assay relative to control; assay type: cell-based
[16] = biological target: T3, Gamma-aminobutyric acid receptor subunit alpha-6/beta-3/gamma-2 (Rattus norvegicus); assay: Modulation of rat eGFP-fused GABA-A receptor alpha6beta3gamma2 expressed in HEK293 cells at <= 1 uM in presence of GABA by patch-clamp assay relative to control; assay type: cell-based
[17] = biological target: Gamma-aminobutyric acid receptor subunit alpha-1/beta-3 (Rattus norvegicus) (UniProt P62813+P63079); assay: Modulation of rat […] GABA-A receptor alpha1beta3 expressed in HEK293 cells at <= 10 uM in presence of GABA by patch-clamp assay relative to control; assay type: cell-based
Method in brief: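 Whole-cell patch clamp on eGFP-co-transfected HEK 293 cells expressing rat subunits, recorded 48 h post-transfection. KCl/KOH-based pipette solution, pH 7.2. Rising compound concentrations up to 10 µM co-applied with the receptor-specific GABA EC20. Peak currents fitted to a logistic function giving EC50, Hill coefficient and % modulation, mean ± S.E. of n experiments.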

[18] = biological target: Gamma-aminobutyric acid receptor subunit alpha-1/beta-3/gamma-2 (Rattus norvegicus) (UniProt P18508+P62813+P63079); assay: Modulation of rat eGFP-fused GABA-A receptor alpha1beta3gamma2 expressed in HEK293 cells at <= 1 uM in presence of GABA by patch-clamp assay relative to control; assay type: cell-based
[19] = biological target: Gamma-aminobutyric acid receptor subunit alpha-4/beta-3 (Rattus norvegicus) (UniProt P28471+P63079); assay: Modulation of rat eGFP-fused GABA-A receptor alpha4beta3 expressed in HEK293 cells at <= 1 uM in presence of GABA by patch-clamp assay relative to control; assay type: cell-based

Sequence of Gamma-aminobutyric acid receptor subunit alpha-6/beta-3/delta (P18506 whole entry): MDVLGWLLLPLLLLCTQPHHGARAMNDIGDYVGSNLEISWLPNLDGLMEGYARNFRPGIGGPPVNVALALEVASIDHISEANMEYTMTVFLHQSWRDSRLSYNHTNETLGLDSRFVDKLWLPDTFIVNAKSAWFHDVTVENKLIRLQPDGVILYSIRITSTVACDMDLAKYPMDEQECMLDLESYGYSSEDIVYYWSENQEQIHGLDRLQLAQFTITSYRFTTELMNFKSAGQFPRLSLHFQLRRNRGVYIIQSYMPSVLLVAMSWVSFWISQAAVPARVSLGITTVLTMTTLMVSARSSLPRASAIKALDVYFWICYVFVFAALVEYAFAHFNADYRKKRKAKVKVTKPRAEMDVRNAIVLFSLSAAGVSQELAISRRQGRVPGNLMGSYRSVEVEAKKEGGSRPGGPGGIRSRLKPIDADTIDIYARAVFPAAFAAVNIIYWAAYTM
Sequence of Gamma-aminobutyric acid receptor subunit alpha-6/beta-3/delta (P30191 whole entry): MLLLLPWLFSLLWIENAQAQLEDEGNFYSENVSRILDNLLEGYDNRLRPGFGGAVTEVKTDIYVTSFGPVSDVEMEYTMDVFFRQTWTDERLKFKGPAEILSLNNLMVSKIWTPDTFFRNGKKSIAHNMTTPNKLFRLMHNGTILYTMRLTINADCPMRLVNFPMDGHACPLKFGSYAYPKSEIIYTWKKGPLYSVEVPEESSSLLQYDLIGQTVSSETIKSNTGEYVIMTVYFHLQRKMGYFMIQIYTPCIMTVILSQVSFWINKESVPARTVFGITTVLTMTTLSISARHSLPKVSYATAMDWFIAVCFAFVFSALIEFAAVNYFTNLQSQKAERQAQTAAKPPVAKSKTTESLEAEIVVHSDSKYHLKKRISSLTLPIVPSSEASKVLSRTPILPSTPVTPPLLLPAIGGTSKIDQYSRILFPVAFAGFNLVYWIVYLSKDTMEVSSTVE
Sequence of Gamma-aminobutyric acid receptor subunit alpha-6/beta-3/delta (P63079 whole entry): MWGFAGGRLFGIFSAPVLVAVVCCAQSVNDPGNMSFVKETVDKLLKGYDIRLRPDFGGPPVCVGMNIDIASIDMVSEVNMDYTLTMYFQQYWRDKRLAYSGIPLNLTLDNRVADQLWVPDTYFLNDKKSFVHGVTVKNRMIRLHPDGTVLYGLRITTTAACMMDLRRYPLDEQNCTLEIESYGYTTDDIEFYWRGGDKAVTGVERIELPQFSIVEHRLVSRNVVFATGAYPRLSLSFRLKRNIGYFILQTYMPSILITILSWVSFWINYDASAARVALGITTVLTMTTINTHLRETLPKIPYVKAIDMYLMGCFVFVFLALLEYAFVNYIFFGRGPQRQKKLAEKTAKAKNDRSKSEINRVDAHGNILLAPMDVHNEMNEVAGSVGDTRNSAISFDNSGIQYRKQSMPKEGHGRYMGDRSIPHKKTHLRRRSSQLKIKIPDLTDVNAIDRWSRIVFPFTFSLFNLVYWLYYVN
Sequence of Gamma-aminobutyric acid receptor subunit alpha-4/beta-3/delta (P18506 whole entry): as the sequence (P18506 whole entry) above
Sequence of Gamma-aminobutyric acid receptor subunit alpha-4/beta-3/delta (P28471 whole entry): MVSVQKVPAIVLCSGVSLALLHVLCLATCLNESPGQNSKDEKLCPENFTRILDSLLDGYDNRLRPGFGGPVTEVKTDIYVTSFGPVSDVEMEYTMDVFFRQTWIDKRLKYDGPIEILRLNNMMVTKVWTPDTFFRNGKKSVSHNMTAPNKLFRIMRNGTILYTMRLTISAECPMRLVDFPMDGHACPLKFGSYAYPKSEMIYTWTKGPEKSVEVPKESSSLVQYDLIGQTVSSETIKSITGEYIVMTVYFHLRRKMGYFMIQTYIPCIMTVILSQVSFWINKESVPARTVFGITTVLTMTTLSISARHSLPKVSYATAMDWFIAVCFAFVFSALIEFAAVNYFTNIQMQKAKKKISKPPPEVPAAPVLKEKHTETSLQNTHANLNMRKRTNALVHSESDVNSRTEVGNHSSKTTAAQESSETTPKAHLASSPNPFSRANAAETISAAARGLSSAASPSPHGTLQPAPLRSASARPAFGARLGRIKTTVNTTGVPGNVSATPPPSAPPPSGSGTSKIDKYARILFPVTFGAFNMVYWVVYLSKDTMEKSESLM
Sequence of Gamma-aminobutyric acid receptor subunit alpha-4/beta-3/delta (P63079 whole entry): as the sequence (P63079 whole entry) above
Sequence of Gamma-aminobutyric acid receptor subunit alpha-1/beta-3/delta (P18506 whole entry): as the sequence (P18506 whole entry) above
Sequence of Gamma-aminobutyric acid receptor subunit alpha-1/beta-3/delta (P62813 whole entry): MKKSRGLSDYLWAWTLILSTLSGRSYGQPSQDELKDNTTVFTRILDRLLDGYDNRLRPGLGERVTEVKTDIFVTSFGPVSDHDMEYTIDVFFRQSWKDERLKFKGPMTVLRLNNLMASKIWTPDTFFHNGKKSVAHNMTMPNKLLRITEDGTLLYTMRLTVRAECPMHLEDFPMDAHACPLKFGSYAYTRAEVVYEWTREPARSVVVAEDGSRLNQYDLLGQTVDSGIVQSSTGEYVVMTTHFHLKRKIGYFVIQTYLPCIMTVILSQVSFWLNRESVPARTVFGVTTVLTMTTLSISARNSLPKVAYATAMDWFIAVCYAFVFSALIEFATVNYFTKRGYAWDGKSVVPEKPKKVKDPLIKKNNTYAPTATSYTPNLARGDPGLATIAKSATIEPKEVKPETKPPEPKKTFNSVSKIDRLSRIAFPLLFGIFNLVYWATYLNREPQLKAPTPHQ
Sequence of Gamma-aminobutyric acid receptor subunit alpha-1/beta-3/delta (P63079 whole entry): as the sequence (P63079 whole entry) above
Sequence of Gamma-aminobutyric acid receptor subunit alpha-6/beta-3/gamma-2 (P18508 whole entry): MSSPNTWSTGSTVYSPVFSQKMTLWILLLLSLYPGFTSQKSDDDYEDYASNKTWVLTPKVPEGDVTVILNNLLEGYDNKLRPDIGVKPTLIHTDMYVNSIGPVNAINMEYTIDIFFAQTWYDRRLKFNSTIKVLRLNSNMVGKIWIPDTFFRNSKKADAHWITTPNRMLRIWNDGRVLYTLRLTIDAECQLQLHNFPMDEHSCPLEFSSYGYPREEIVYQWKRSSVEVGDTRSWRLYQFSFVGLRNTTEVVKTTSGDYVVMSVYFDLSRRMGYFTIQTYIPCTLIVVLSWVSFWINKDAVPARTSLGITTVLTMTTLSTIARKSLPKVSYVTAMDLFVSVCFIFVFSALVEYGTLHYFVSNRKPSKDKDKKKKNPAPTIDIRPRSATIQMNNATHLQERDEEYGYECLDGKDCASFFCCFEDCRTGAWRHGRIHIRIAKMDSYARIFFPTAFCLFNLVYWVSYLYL
Sequence of Gamma-aminobutyric acid receptor subunit alpha-6/beta-3/gamma-2 (P30191 whole entry): as the sequence (P30191 whole entry) above
Sequence of Gamma-aminobutyric acid receptor subunit alpha-6/beta-3/gamma-2 (P63079 whole entry): as the sequence (P63079 whole entry) above
Sequence of Gamma-aminobutyric acid receptor subunit alpha-6/beta-3 (P30191 whole entry): as the sequence (P30191 whole entry) above
Sequence of Gamma-aminobutyric acid receptor subunit alpha-6/beta-3 (P63079 whole entry): as the sequence (P63079 whole entry) above

Imax [1]: 37%
inhibition [2]: inactive
Imax [3]: 15%
Structure (SMILES): O=C(Nc1c(-c2cccs2)nc2c(Br)cc(Br)cn12)c1ccc(OCCF)cc1

IC50 [4]: 2500 nM
IC50 [5]: 5510 nM
IC50 [6]: 860 nM
Imax [7]: 46%
Imax [8]: 24%
Imax [9]: 71%
Structure (SMILES): CCCCOc1ccc(C(=O)Nc2c(-c3cccs3)nc3c(Br)cc(Br)cn23)cc1

IC50 [6]: 1000 nM
inhibition [7]: inactive
inhibition [8]: inactive
Imax [9]: 38%
Structure (SMILES): O=C(Nc1c(-c2cccs2)nc2c(Br)cc(Br)cn12)c1ccc(OCCCF)cc1

Imax [1]: 20%
EC50 [10]: 860 nM
EC50 [11]: 970 nM
Activity [12]: 213%
Activity [13]: 231%
Activity [14]: 588%
Activity [15]: inactive
Activity [16]: inactive
Activity [17]: inactive
Activity [18]: inactive
Activity [19]: inactive
Structure (SMILES): O=C(Nc1c(-c2cccs2)nc2ccccn12)c1ccc(Cl)cc1
